The values that follow come from ChEMBL document CHEMBL5649170, “Sustained microglial depletion with CSF1R inhibitor impairs parenchymal plaque development in an Alzheimer's disease model” (Nat Commun, 2019).

Calls of active or inactive are those of the source. The rule behind the calls is not given here.

Data set [1] can be described thus: Dissociation constant, pKa of compound. Format: physicochemical.
A short description of data set [2]: Inhibition of BCR-CSF1R (unknown origin) expressed in mouse BaF3 cells assessed as inhibition of BCR-CSF1R dependent cell proliferation incubated for 3 days by ATPlite 1step Luminescence Assay reagent based assay. The settings on record: Homo sapiens, BaF3, 72 h. For orientation: ATP-based viability assays read luminescence as a measure of living cells.
Data set [3] can be described thus: Inhibition of BCR-CSF1R (unknown origin) expressed in mouse BaF3 cells assessed as inhibition of IL3-dependent cell proliferation incubated for 3 days by ATPlite 1step Luminescence Assay reagent based assay. As to conditions: Homo sapiens, BaF3, 72 h.
Data set [4] is described as follows: Inhibition of BCR-KIT (unknown origin) expressed in mouse BaF3 cells assessed as inhibition of BCR-KIT dependent cell proliferation incubated for 3 days by ATPlite 1step Luminescence Assay reagent based assay. The settings on record: Homo sapiens, BaF3, 72 h.
Data set [5] in a line: Inhibition of BCR-KIT (unknown origin) expressed in mouse BaF3 cells assessed as inhibition of IL3 dependent cell proliferation incubated for 3 days by ATPlite 1step Luminescence Assay reagent based assay. As to conditions: Homo sapiens, BaF3, 72 h.
Data set [6] deals with Brain. Nature of the data set: Drug penetration in mouse brain. Format: ADME, tissue-based. The settings on record: in vivo.
A short description of data set [7]: Octanol to water partition coefficient, logD of the compound. Format: physicochemical.
The nature of data set [8]: Permeability in human Caco-2 cells. Format: ADME, cell-based. The settings on record: read-out: permeability. (In general: Caco-2 monolayers are a common model of the intestinal barrier.)
Data set [9] has as its target T1, Macrophage colony-stimulating factor 1 receptor (Mus musculus) (UniProt P09581).
T1 sequence (whole entry): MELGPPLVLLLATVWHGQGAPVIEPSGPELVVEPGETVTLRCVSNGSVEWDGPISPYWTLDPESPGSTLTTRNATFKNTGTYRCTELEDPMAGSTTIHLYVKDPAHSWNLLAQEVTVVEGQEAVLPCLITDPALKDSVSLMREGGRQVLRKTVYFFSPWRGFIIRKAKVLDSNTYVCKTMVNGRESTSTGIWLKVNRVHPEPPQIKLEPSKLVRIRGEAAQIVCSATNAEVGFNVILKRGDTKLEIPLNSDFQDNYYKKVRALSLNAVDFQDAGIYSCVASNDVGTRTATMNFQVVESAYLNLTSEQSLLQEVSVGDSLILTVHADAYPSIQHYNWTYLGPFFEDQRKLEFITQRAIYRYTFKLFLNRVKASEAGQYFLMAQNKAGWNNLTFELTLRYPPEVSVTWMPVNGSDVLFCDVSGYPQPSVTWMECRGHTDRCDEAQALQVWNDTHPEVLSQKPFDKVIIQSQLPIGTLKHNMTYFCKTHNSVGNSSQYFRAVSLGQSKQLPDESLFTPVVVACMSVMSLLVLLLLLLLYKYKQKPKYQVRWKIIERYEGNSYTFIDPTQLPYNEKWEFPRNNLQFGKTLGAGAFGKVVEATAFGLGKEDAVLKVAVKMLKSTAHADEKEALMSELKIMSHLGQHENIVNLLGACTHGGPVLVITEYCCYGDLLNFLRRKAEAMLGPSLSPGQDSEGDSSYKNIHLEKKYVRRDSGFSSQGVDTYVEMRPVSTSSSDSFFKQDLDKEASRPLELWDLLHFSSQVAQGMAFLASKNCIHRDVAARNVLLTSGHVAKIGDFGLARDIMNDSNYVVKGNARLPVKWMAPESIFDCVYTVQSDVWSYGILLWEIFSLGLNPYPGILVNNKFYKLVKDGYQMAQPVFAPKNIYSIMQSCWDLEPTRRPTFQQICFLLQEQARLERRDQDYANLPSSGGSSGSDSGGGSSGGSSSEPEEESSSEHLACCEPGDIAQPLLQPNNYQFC
Nature of the data set: In vivo inhibition of CSF1R in wildtype mouse assessed as microglial numbers by measuring number of Iba positive cells per FOV in […] cortex at 75 ppm administered as rodent chow starting from 1.5 months and measured after 5 months by immunolabeling based confocal microscopic analysis (reference value: 200 to 275). The settings on record: route po, time 3.5 months. Format: functional.

For data set [10], the system named is Mus musculus. Nature of the data set: Antialzheimer activity in 5XFAD mouse assessed as number of plaques per FOV in somatosensory cortex at 75 ppm administered as rodent chow starting from 1.5 months and measured after 5 months by immunolabeling based confocal microscopic analysis (reference value: 22 to 91). Format: functional. The settings on record: route po, time 3.5 months, 2555 h. In a few lines:
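5xFAD mice ate AIN-76A chow with 75 ppm PLX3397, or control chow, from 1.5 to 5 months of age. Sections of retrosplenial and somatosensory cortex were stained with Thio-S and immunolabeled for IBA1, then imaged by confocal microscopy. n = 4–5 per group; two-tailed independent t-test; mean ± SEM.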

In data set [11] the target is Casein kinase I isoform gamma-1 (Homo sapiens, UniProt Q9HCP0). Nature of the data set: Inhibition of CSNK1G1 (unknown origin).
Sequence of Casein kinase I isoform gamma-1 (Q9HCP0 whole entry, canonical isoform): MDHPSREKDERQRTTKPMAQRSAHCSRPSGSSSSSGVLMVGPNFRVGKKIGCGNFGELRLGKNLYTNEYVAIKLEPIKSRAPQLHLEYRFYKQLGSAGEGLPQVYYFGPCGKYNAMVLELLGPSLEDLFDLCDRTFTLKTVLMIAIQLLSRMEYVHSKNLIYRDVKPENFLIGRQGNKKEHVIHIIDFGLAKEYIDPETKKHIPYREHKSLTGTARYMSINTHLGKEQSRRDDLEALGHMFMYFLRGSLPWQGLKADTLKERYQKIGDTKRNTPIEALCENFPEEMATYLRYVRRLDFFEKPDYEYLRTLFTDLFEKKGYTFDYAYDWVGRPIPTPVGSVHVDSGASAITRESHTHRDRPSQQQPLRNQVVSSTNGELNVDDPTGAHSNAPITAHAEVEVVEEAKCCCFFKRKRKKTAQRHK
In data set [12] the target is Insulin-like growth factor 1 receptor (Homo sapiens, UniProt P08069). Nature of the data set: Inhibition of IGF1R (unknown origin).
Sequence of Insulin-like growth factor 1 receptor (P08069 31-736 limits assumed): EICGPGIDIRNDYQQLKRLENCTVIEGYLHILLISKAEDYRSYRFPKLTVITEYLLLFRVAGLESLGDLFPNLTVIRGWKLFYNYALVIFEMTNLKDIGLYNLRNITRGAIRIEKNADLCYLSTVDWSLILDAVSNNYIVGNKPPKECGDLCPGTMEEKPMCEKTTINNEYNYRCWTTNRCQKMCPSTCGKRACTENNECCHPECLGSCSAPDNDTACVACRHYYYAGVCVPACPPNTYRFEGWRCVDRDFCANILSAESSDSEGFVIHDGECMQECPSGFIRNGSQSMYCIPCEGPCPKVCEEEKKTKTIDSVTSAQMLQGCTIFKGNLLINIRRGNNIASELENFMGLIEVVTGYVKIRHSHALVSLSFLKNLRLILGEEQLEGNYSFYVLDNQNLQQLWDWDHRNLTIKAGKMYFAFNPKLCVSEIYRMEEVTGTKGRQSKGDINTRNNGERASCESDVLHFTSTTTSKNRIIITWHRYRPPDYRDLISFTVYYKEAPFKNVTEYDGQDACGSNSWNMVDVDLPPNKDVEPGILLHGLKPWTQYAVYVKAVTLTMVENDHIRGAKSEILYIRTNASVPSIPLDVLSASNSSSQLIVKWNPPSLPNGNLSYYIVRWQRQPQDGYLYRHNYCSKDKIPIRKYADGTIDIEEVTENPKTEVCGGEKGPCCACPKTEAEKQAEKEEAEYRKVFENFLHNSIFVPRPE
Sequence of Insulin-like growth factor 1 receptor (P08069 741-1367 limits assumed): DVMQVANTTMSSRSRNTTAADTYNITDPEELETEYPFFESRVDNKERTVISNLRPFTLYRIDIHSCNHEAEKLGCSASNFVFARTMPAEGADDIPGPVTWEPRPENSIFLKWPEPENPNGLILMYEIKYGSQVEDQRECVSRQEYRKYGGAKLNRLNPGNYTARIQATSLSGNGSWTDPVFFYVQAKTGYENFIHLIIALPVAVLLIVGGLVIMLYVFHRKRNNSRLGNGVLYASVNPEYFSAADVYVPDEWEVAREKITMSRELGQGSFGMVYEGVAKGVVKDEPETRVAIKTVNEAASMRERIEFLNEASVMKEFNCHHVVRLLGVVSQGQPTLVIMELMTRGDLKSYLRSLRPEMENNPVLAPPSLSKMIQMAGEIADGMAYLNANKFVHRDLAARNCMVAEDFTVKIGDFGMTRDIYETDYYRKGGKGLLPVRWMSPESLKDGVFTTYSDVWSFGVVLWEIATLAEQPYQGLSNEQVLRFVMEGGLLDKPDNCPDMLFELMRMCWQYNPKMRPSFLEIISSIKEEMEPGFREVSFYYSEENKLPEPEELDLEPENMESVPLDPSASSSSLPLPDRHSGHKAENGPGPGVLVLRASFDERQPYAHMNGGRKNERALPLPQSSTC
Data set [13] concerns the target MAP kinase-activated protein kinase 3 (Homo sapiens, UniProt Q16644). Nature of the data set: Inhibition of MAPKAPK3 (unknown origin).
The target in data set [14] is Serine/threonine-protein kinase Nek9 (Homo sapiens, UniProt Q8TD19). Nature of the data set: Inhibition of NEK9 (unknown origin).
Sequence of Serine/threonine-protein kinase Nek9 (Q8TD19 whole entry): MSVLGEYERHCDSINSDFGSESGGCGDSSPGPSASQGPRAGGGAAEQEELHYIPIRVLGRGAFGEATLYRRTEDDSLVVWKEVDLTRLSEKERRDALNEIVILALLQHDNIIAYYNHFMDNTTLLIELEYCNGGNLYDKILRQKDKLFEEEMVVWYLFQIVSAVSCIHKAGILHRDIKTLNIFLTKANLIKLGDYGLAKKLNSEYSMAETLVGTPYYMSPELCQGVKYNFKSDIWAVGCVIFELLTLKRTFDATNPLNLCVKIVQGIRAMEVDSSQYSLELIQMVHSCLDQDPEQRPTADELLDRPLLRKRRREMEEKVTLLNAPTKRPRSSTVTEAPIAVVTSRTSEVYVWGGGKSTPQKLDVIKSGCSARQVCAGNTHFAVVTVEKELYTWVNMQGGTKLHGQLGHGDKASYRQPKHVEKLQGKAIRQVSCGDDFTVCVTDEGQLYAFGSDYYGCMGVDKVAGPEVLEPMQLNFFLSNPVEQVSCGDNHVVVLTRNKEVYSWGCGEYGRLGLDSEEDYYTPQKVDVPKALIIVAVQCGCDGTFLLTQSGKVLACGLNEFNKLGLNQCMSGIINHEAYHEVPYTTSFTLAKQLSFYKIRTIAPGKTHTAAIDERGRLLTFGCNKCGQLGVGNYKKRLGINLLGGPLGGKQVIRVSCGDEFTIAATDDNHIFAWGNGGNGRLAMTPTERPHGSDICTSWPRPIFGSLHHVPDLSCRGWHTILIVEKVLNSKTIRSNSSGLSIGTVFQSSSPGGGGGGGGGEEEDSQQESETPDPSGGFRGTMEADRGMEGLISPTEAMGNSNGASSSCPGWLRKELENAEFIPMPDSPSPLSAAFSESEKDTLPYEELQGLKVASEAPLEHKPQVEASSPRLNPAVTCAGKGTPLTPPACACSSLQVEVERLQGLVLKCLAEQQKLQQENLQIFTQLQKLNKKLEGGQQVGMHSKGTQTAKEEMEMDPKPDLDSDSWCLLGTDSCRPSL
Data set [15] concerns the target Serine/threonine-protein kinase D2 (Homo sapiens, UniProt Q9BZL6). Nature of the data set: Inhibition of PRKD2 (unknown origin).
Data set [16] addresses Proto-oncogene tyrosine-protein kinase receptor Ret (Homo sapiens, UniProt P07949, V804L). Nature of the data set: Inhibition of RET V804L mutant (unknown origin).
Data set [17] addresses Serine/threonine-protein kinase SIK2 (Homo sapiens, UniProt Q9H0K1). Nature of the data set: Inhibition of SNF1LK2 (unknown origin).
The nature of data set [18]: AUC (0 to infinity) in dog at 1.00 mg/kg, iv administered as single dose. The settings on record: in vivo. Format: ADME, organism-based, Canis lupus familiaris.
For data set [19], the system named is Mus musculus. Nature of the data set: Antialzheimer activity in 5XFAD mouse assessed as amyloidbeta42 level in detergent soluble thalamus fraction measured per microgram protein at 1200 ppm administered as rodent chow starting from 1.5 months and measured after 7 months by ELISA (reference value: 0 to 0.271 pg). Format: functional. As to conditions: route po, time 5.5 months, 4015 h. In a few lines:
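PLX5622 at 1200 ppm in chow given to 5xFAD mice from 1.5 months to 4 or 7 months of age; cortex and thalamus homogenized in TPER (detergent-soluble), pellets re-homogenized in 70% formic acid and spun 100,000 g, 1 h, 4 °C (insoluble); protein by Bradford/Lowry; Aβ species measured by Meso Scale electrochemiluminescence immunoassay, normalized to protein; n = 7–8 per group at 7 months.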

Data set [20] relates to Mus musculus. Nature of the data set: Antialzheimer activity in 5XFAD mouse assessed as alteration in plaque morphology in cortex at 1200 ppm administered as rodent chow starting from 1.5 months and measured after 7 months by Thio-S labeling based confocal microscopic analysis. Format: functional, organism-based. The settings on record: route po, time 5.5 months.
Data set [21] is described as follows: Effect on Itgax gene expression in 5XFAD mouse hippocampus at 1200 ppm administered as rodent chow starting from 1.5 months and measured after 7 months by RNA-Seq analysis (reference value: 2.202 to 4.490 RPKM). The settings on record: route po, time 5.5 months, 4015 h. Format: functional.
The nature of data set [22]: Prevention of Rtn4r gene downregulation in 5XFAD mouse hippocampus assessed as percent change in Reads Per kilo base per Million mapped reads at 1200 ppm administered as rodent chow starting from 1.5 months and measured after 7 months by RNA-Seq analysis (reference value: 53.880 to 87.869 %). Format: functional. The settings on record: route po, time 5.5 months, 4015 h.

Sequence of MAP kinase-activated protein kinase 3 (Q16644 whole entry): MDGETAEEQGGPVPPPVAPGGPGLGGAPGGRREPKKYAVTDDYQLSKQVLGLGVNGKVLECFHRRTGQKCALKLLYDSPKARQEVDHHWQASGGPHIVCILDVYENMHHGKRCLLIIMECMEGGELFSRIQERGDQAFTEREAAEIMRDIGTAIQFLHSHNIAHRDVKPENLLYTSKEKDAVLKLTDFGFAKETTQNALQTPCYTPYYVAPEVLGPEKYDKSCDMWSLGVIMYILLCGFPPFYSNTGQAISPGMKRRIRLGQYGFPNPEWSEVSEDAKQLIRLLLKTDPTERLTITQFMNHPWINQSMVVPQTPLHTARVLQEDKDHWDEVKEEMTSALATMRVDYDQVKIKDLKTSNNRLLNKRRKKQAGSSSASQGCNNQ
Sequence of Proto-oncogene tyrosine-protein kinase receptor Ret (P07949 29-1114 V804L limits assumed): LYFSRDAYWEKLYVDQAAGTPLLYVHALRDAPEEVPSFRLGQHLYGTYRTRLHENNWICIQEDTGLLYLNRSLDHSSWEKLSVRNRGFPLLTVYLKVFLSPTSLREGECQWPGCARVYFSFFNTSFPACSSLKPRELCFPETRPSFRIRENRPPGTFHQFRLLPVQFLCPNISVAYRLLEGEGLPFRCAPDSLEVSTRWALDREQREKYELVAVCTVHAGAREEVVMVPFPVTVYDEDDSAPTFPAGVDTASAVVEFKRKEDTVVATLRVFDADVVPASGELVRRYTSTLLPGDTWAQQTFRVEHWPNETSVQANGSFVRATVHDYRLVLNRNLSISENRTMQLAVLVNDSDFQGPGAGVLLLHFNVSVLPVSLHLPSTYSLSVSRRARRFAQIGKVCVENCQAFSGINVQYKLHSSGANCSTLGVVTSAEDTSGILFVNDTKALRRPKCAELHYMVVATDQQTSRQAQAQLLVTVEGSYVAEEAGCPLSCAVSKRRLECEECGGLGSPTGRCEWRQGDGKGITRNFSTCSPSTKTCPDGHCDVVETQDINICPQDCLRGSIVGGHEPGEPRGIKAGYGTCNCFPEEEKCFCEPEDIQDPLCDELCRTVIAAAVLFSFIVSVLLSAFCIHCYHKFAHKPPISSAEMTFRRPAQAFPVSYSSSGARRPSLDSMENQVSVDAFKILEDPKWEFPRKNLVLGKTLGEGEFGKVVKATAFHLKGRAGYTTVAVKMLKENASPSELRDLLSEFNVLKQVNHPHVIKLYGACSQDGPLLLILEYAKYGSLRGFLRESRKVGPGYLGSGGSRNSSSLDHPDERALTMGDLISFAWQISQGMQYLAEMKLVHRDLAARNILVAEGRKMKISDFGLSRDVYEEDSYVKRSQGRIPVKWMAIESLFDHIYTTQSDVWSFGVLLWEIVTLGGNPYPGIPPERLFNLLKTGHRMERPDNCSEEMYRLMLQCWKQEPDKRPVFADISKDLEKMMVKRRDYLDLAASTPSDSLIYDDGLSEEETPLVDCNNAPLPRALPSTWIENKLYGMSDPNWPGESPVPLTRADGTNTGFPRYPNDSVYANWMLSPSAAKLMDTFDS

As for `FC(F)(F)c1ccc(CNc2ccc(Cc3c[nH]c4ncc(Cl)cc34)cn2)cn1` [PEXIDARTINIB], the pKa (commonly the negative logarithm of the acid dissociation constant) in [1] stood at 5.2. Also, the 50% inhibitory concentration (IC50) – broadly, the concentration needed to halve the response being measured – in data set [2] was 9 nM; in data set [3] it was > 10000 nM; in data set [4], 110 nM; in [5] it was > 10000 nM. The Drug uptake in data set [6] was ~ 5%. Moreover, the logD (in general, lipophilicity at a set pH, counting ionised and neutral species) in data set [7] came to 3.35. Besides, in [8], the Papp is 1.4 ×10⁻⁶ cm/s. Moreover, the values for the Activity in data set [9] and in [10] were 162 and 31, respectively.
`COc1ncc(F)cc1CNc1ccc(Cc2c[nH]c3ncc(C)cc23)c(F)n1` [PLX-5622] came in with a pKa in [1] of 4.14. Moreover, the IC50 in data set [11], in [12], in data set [13], in data set [14], in [15] and in [16] was > 1000 nM each time. For the same compound, the IC50 in [17] was > 1000 nM; in data set [2], 17 nM; in data set [3], > 10000 nM; in [4], 2700 nM; in [5], > 10000 nM. Also, in [18], the AUC(0-inf) (in general, the area under the concentration-time curve extrapolated to infinity) was determined as 6230 ng·h/mL. The Drug uptake in [6] is on record as ~ 20%. In data set [7], this compound had a log distribution coefficient (logD) of 3.92. For the same compound, the Papp in [8] came to 12.2 ×10⁻⁶ cm/s. The Activity was determined as 0 pg in data set [19], 0.155 RPKM in data set [21] and 95.841% in [22]. In addition, the result in data set [20] was Active.
